This is a sample that favours compounds with a hit; in the whole collection about 3% have one here.
PfG6PD inh – PfG6PD (Plasmodium falciparum) enzyme inhibition. PfGluPho enzyme, NADPH resazurin-diaphorase fluorescence. inhibition, % at 20 µM. actives 0.78% (n = 350,000). AID 504690;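 active means inhibition reaching at least a set limit at 20 µM in the primary screen, cut at about 59% in these data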;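 further: 0% = DMSO wells with substrate and 100% = DMSO wells lacking glucose-6-phosphate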
MC4R barr agon – agonists of human melanocortin 4 receptor (MC4R) beta-arrestin; actives 0.98% (n = 360,000); P32245; activation, % at 8.9 µM; AID 540308; U2OS MC4R beta-arrestin complementation, luminescence; percent of melanotan II response, DMSO zero;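 active means activation above a per-plate cutoff, the mean activation of sample wells on that plate plus 3 SD, cut at about 8% in these data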
MC4R antag cAMP – blocks human MC4R cAMP signaling; P32245; MC4R-expressing cells, MTII-stimulated cAMP, LANCE TR-FRET; inhibition, % at 6.5 µM; actives 0.48% (n = 360,000); AID 540295;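 active means inhibition above its plate's cutoff, the mean of tested wells on that plate plus 3 SD, cut at about 29% in these data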;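 further: 0% = Melanotan II alone and 100% = Melanotan II plus saturating MCL0020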
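System: U2OS-MC4R stable cell line; Technique: Eu-cAMP/anti-cAMP TR-FRET, emission 671 nm; Repeats: single well per compound; Also added: Melanotan II; Dosing: one concentration, 6.5 µM nominal; Schedule: 30-min compound, 1-h challenge, 1-h detection, room temperature.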
ABHD5-PLIN5 inh – inhibitors of human ABHD5-perilipin-5 interaction; Split G. princeps luciferase complementation, luminescence, 4 h; Q00G26+Q8WTS1; actives 0.78% (n = 360,000); AID 602281; inhibition, % at 4 µM;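 active means inhibition above the mean inhibition across every tested compound plus 3 SD, cut at about 22% in these data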;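 further: 0% = DMSO only wells and the 100% control is not disclosed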
Beta2AR agonist – human beta-2 adrenergic receptor agonism by FAP | response, % (concentration not given with the values) | Am2.2-beta2AR cells, FAP receptor internalization, flow cytometry | actives 0.43% (n = 340,000) | AID 504454;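 active means response above a set limit, near 3 SD of response in nonfluorescent compounds, cut at about 42% in these data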
ABHD5 PLIN5 conf – ABHD5-PLIN5 interaction inhibition, confirmed; biochemical ABHD5-PLIN5 interaction, luminescence; shares compounds with ABHD5-PLIN5 inh; inhibition, % at 4 µM; actives 67% (n = 2,200); in the data active means inhibition above about 23%;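 further: 0% = DMSO vehicle wells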
HNF4 counter – HNF4 split-luciferase signal hit, counter-screen | shares compounds with ABHD5-PLIN5 inh | actives 77% (n = 2,200) | HNF4 dimerization, luminescence, biochemical | inhibition, % at 4 µM;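 active means mean inhibition across replicate wells exceeding the computed hit threshold, cut at about 13% in these data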;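 further: light from luciferase halves that rejoin when HNF4 fusion proteins dimerize; 0% = DMSO only wells and the 100% control is not given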
Target sequence (P41235 whole entry, looked up, the tested form may be a part): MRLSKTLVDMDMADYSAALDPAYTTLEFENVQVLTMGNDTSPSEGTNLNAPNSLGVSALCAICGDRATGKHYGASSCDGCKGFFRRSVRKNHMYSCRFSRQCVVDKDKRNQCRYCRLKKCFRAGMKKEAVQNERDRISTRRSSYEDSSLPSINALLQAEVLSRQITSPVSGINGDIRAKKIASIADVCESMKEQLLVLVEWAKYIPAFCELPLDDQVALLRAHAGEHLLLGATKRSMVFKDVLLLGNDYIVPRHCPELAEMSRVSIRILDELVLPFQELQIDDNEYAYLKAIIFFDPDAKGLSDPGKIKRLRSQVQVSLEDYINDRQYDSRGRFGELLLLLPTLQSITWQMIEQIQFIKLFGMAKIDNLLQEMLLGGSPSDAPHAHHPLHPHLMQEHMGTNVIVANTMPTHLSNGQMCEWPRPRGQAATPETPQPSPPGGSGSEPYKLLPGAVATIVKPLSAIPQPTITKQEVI
* marks the source's active call; other numbers are inactive results; nt = not tested or not shown.

SMILES | PfG6PD inh | MC4R barr agon | MC4R antag cAMP | ABHD5-PLIN5 inh | Beta2AR agonist | ABHD5 PLIN5 conf | HNF4 counter
N=c1c(S(=O)(=O)c2ccccc2)cc2c(=O)n3ccccc3nc2n1Cc1ccco1 | 14.7 | -2.3 | 6.2 | 25.0* | 6.0 | 11.3 | 25.0*
COc1ccc(/C=C(\NC(=O)c2ccc(C)cc2)C(=O)N2CCCCC2)cc1 | 0.5 | 0.8 | 8.7 | 1.4 | 8.2 | nt | nt
COCCNC(=O)/C(C#N)=C/c1cccc(/C=C(\C#N)C(=O)NCCOC)c1 | 10.7 | -2.1 | -5.1 | 48.0* | 1.9 | 97.6* | 70.6*
COc1ccc(-c2nc3ccc(Br)cn3c2Cc2ccsc2)cc1OC | nt | nt | nt | -6.0 | nt | nt | nt
CC1=C(C)/C(=N\OS(=O)(=O)c2ccc(C)cc2)C=CC1=O | 107.6* | 1.1 | 16.5 | 60.7* | 31.6 | 66.7* | 96.4*
CC1(Oc2ccccc2)CCN(Cc2ccc(-c3ccccn3)cc2)C1 (configuration not stated) | nt | 8.1 | -0.8 | 4.2 | nt | nt | nt
Cc1nnc(N/N=C/c2ccccc2O)n1N | 32.1 | -2.6 | -8.9 | -45.4 | 4.4 | nt | nt
COc1cccc(N2[C@@H](CC(C)=O)c3ccc(/C=C/C(C)=O)cc3S2(=O)=O)c1 | 10.4 | -2.4 | 20.9 | 31.8* | 5.2 | 65.2* | 57.0*
Cc1ccc(C(=O)NNC(=O)c2ccccc2)cc1S(=O)(=O)N1CCCCC1 | -2.7 | -1.7 | 5.9 | -3.2 | -1.9 | nt | nt
CCOC(=O)c1ccc(NC(=O)COC)cc1 | -12.4 | 2.6 | -2.6 | -2.9 | 9.6 | nt | nt
CC(=O)/C(=C/c1ccccc1)C(=O)Nc1ccccc1C | -4.0 | 3.0 | 20.5 | 39.0* | 43.4* | 86.4* | 71.2*
COc1cccc(/C=C/C(=O)c2cccc([N+](=O)[O-])c2)c1 | 4.0 | -0.6 | 13.0 | 64.4* | 94.3* | 97.0* | 97.2*
CC(=O)c1ccc(N2CCN(c3ccc(C(N)=O)cc3[N+](=O)[O-])CC2)cc1 | 8.2 | 0.0 | 9.4 | 0.4 | 6.0 | nt | nt
O=C(O)CNC(=O)C12CC3CC(CC(Cl)(C3)C1)C2 | -5.8 | -1.5 | 6.1 | -0.1 | -3.8 | nt | nt
Cc1noc(C)c1-c1ccc(C(=O)NCCN2CCOCC2)c2occc12 | nt | -0.1 | 1.5 | 6.3 | nt | nt | nt
CC1=NN(c2ccccc2)C(=O)/C1=C/C=C/c1ccc(N(C)C)cc1 | 5.2 | -2.6 | 13.9 | 2.1 | 12.1 | nt | nt
CCOC(=O)C1=CC[C@@H](c2ccccc2)N(S(=O)(=O)c2ccc(C)cc2)[C@@H]1C#N | nt | nt | nt | 48.2* | nt | 49.6* | 58.1*
C(=C\c1ccccc1)/CSc1nnc(-c2cnccn2)n1Cc1ccco1 | 20.8 | -0.6 | 0.4 | 36.6* | -4.8 | 18.6 | 28.6*
O=C(Oc1ccccc1/C=C\C(=O)c1cc2ccccc2o1)c1ccccc1 | 20.5 | -1.5 | 3.4 | 30.5* | -6.8 | 98.7* | 100.8*
CC1=C(C)CS(=O)N(c2ccc(S(N)(=O)=O)cc2)C1 (configuration not stated) | 56.3 | 0.0 | 12.6 | 33.6* | 7.3 | 65.7* | 89.4*
CS(=O)(=O)N(CC(=O)Nc1ccc(Br)cc1)C1CCCCC1 | -20.1 | 0.8 | 5.0 | -2.6 | -7.0 | nt | nt
COC(=O)C(Cc1ccccc1)NC(=O)CNC(=O)c1ccccc1OC (configuration not stated) | 7.2 | -0.6 | 13.2 | 4.1 | 3.3 | nt | nt
COc1ccc(/C=C2/CSC/C(=C/c3ccc(OC)c(OC)c3)C2=O)cc1OC | 5.6 | -2.4 | 5.5 | 55.5* | 0.5 | 80.8* | 67.6*
Cn1c(=O)c([N+](=O)[O-])c(-n2ccnc2)c2ccccc21 | 6.9 | -2.9 | 24.3 | 23.1* | 40.0 | 2.0 | 10.7
O=C1/C(=C\c2ccco2)NC(=S)N1c1ccccc1 | 27.7 | 0.7 | 9.0 | 25.0* | -11.1 | 30.0* | 44.4*
SMILES | PfG6PD inh | MC4R barr agon | MC4R antag cAMP | ABHD5-PLIN5 inh | Beta2AR agonist | ABHD5 PLIN5 conf | HNF4 counter
CC1(C)C2CCC(CN=C(N)CSS(=O)(=O)O)C1C2 (configuration not stated) | 35.5 | -1.5 | 1.8 | 61.3* | nt | 78.0* | 51.6*
CC1(C)Cc2c(c(N3CCCC3)nc3sc4c(N5CCNCC5)ncnc4c23)CO1 | 15.9 | nt | nt | nt | nt | nt | nt
O=C(O)/C=C/C(=O)Nc1ccc(Oc2ncnc3cc(Cl)ccc23)nc1 | 17.4 | nt | nt | nt | nt | nt | nt
COc1cccc(/C=C/C(=O)c2cccc([N+](=O)[O-])c2)c1OC | 16.4 | -1.5 | 16.8 | 85.4* | 17.2 | 101.3* | 97.2*
Cc1cccc(N2CC(C(=O)NCc3ccco3)CC2=O)c1C (configuration not stated) | -2.0 | -3.8 | -1.5 | 3.8 | -5.5 | nt | nt
O=C(CSc1nnc(-c2cnccn2)n1Cc1ccco1)c1ccc2ccccc2c1 | 12.9 | -0.3 | -3.2 | 37.0* | 3.4 | 16.1 | 26.7*
Nc1nc(-c2ccccc2)c(N=Nc2ccccc2Cl)s1 | 4.0 | -2.2 | -3.9 | 23.7* | 14.4 | 26.2* | 16.6*
Cc1ccc(/C=[N+](\[O-])c2ccccc2C)o1 | 23.1 | -2.5 | 5.5 | 23.1* | 3.4 | 2.4 | 10.7
CN(CC(=O)NCC1CCCO1)S(=O)(=O)c1ccc2ccccc2c1 (configuration not stated) | -3.4 | -2.7 | 3.8 | -3.3 | nt | nt | nt
Cc1nn(C)cc1CNC(=O)/C=C/c1cnn(C)c1 | -9.7 | -1.3 | -2.3 | -1.9 | 1.5 | nt | nt
CS(=O)(=O)c1ccc(C(=O)OCC(=O)Nc2cccnc2Cl)cc1[N+](=O)[O-] | 4.8 | -0.8 | -6.1 | 10.7 | 8.9 | nt | nt
O=C(CSc1nnc(-c2cccs2)o1)c1cccs1 | -0.2 | -0.9 | 6.7 | -2.5 | -20.9 | nt | nt
CCCn1c(=NC(=O)c2ccco2)c(C(=O)OCC)cc2c(=O)n3ccccc3nc21 | 3.3 | -1.8 | 1.7 | 40.9* | 7.7 | 11.3 | 26.6*
CCN(CC)CCNC(=O)CSc1c2c(nc3cc(Cl)ccc13)CCCC2 | 3.8 | -4.2 | 20.2 | 32.6* | 8.0 | 46.3* | 40.8*
CCCCN1CCC(=O)C(C(=O)OCC)=C1C(=O)OCC | -7.5 | -1.8 | 3.3 | -8.4 | -0.4 | nt | nt
CCOC(=O)c1cc2c(=O)n3ccccc3nc2n(C(C)C)c1=NC(=O)c1ccco1 | -13.7 | -2.8 | 15.2 | 40.7* | 0.8 | 13.6 | 23.7*
